Test system: MS2 coat protein
Test: apparent Kd, MS2 coat protein; higher = weaker binding; RNA-MaP array; FMN 200 µM where present
Summary of the method: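 Two titrations, one without ligand and one with constant ligand, were run with SNAP-549-labelled MS2 coat protein from 0.7 or 1.5 nM, doubling to 3 µM. The targets were designs transcribed by stalled E. coli RNA polymerase on Illumina sequencing-chip clusters, in 100 mM Tris-HCl pH 7.5, 80 mM KCl, 4 mM MgCl2, BSA, DTT, yeast tRNA and Tween-20. The apparent Kd is the median of filtered per-cluster binding-curve fits, with green signal normalised to red-channel RNA signal and control-cluster median Fmax.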

[1] = designed as: OFF switch for flavin mononucleotide, no ligand
[2] = ligand present: flavin mononucleotide, designed as: OFF switch for flavin mononucleotide
[3] = designed as: ON switch for flavin mononucleotide, no ligand
[4] = ligand present: flavin mononucleotide, designed as: ON switch for flavin mononucleotide

| Sequence | apparent Kd [1] [nM] | apparent Kd [2] [nM] | apparent Kd [3] [nM] | apparent Kd [4] [nM] |
| --- | --- | --- | --- | --- |
| AUGUAGCUAGGAUAUACAUAGAUACAGAUUCAUGUAGAACUACAUGAGGAUCACCCAUGUAGAAGGAGCUAAAA | 28.7 | 50.4 | – | – |
| AUGUAUCACACAGGAUAUACAUGAGGAUCACCCAUGUGUCCUCCGUAAUUGACACCAAUUACGCUGUAGAAGGGUGUGAUACAU | 274 | 204 | – | – |
| AUGUUACAUGAGGAUCACCCAUGUGAGGAUAUGUGUACUGGUAAAAAAGUGUUUGGCCACAGAAGGCAUUUGGA | 29.1 | 31.2 | – | – |
| AUGUUAGGAGGAUAUCGAUUUCAGGACAUGAGGAUCACCCAUGUACUAAAAGUCGUGGUUCGAGAAGGCCUAACUU | 17.5 | 23.5 | – | – |
| AUGUUAUUCUGAGGAUAUUGUUUAUUCUUCUCACAUGAGGAUCACCCAUGUUUCCGUGUUUACCGCAAGAAGGCAGUUUUGUUU | 29.9 | 27.5 | – | – |
| AUGUUGAGCAGUGUAUUAAGAUCACAUGAGGAUCACCCAUGUAGAAGGCACGAGCUGAUCGCUCGUGAGGAUAUACAUCACUGC | 10.3 | 110 | – | – |
| AUUAAACAUGAGGAUCACCCAUGUCAACAAAGUCGAGGAUAUGGGCAUAUUAUCUAAUAACCAGAAGGCGAAUAAU | – | – | 182 | 45.9 |
| AUUAACUACAUAGGAUAUUGUUACAUGAGGAUCACCCAUGUUAUAUGGGAACUAGGAAUAUUUGUCAAGAAGGAUGUGGUUACA | – | – | 232 | 33 |
| AUUACAUGAGGAUCACCCAUGUACAGAACGUUUCAUUACAGUGAGGAUAUACGAAAUGUAAAAGCGUAGAAGGCACUGGGUACA | – | – | 29.5 | 22.2 |
| AUUAGGUCAGGAUAUACAUGAGGAUCACCCAUGUAGGUGGAACCUUUAUCGGGUGACCGUAGAAGGGACAUCAA | 41.1 | 76.3 | – | – |
| AUUAUACAUGAGGAUCACCCAUGUCAACAAAGUCGAGGAUAUGGGCAAAUAAAAUAAGAACCAGAAGGCGAAUAAU | – | – | 238 | 61 |
| AUUAUAUAGGAAGGAUAUAGAAUAUUAUUUUAACAUGAGGAUCACCCAUGUAACCUUAUGUGUAGCUAGAAGGUCCAUUUGUUA | – | 315 | – | – |
| AUUAUUAAGGUAGGAUAUAGUAUAAUAAUUAAAUUAGAAGGAUCUCACAUGAGGAUCACCCAUGUAAGAGGAUCACCCAUGUAU | 10.3 | 10.4 | – | – |
| AUUAUUAUAUUAUACAUGAGGAUCACCCAUGUUAUAAGUCAUGAGGAUAUGGUUAUGUAGAUUUGCCAGAAGGCAUUUAACUUA | – | – | 14.9 | 9.91 |
| AUUAUUGACAUAGGAUAUUGUUACAUGAGGAUCACCCAUGUUAUUUGGGAACUAGGAAUAUUUUACAAGAAGGAUGUUGUUAAA | – | – | 91 | 79.3 |
| AUUAUUGACGUAGGAUAUUGUUACAUGAGGAUCACCCAUGUUAUUUGGGAACUAGGAAUAUUUUACAAGAAGGACGUUGUUAAA | – | – | 74.9 | 92.1 |
| AUUAUUGGCUAAGGAUAUGGAUACAUGAGGAUCACCCAUGUAUUUUUUGUGAUCAUAUAAAUGAUCCAGAAGGUAGCUGUUUAU | 23.1 | 70.1 | – | – |
| AUUAUUUAAGUCAGGAUAUCGUAUUUAUUUAAAUACGAGAAGGGACAUGAGGAUCACCCAUGUAAUAAAUUUUA | 14.2 | 20.4 | – | – |
| AUUAUUUAAGUCAGGAUAUCGUAUUUAUUUAAAUACGAGAAGGGACAUGAGGAUCACCCAUGUAAUAAAUUUUU | 16.9 | 22.9 | – | – |
| AUUCUGCUCGCAGGAUAUCAGGAAAUGUUGAUCUUCUGUAUCUCCUACAUGAGGAUCACCCAUGUUGAGAAGGGCGAUGGCAAU | 65.7 | 400 | – | – |
| AUUGACUGAGGAUAUUGUACUGCUGACAUGAGGAUCACCCAUGUAUGCUAACUCGGCCGUCGAGAAGGCAGUCAUG | 29.2 | 17.3 | – | – |
| AUUGAUGUUGAGGAUAUGCUUUUAUUUAUAAUAGCAGAAGGCGAUACAUGAGGAUCACCCAUGUUCAUGGUAGU | 62.2 | 67 | – | – |
| AUUGAUGUUGAGGAUAUGCUUUUAUUUGUUCUUGCAGAAGGCGAUACAUGAGGAUCACCCAUGUUCAUGGAAGU | 51.6 | 46.6 | – | – |
